DENV2 CPE rescue – DENV2-induced cell death inhibition; DENV2-infected cells, cytopathic effect rescue, plate reader; CPE inhibition, % at 9.99 µM; hit rate 1.7% among 350,000; in the data active = CPE inhibition above about 20%, passing the limit was not always enough; inconclusive = no clear call, values can overlap the other calls; tested in BHK-21 cells;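 note: 0% = median of neutral control wells and 100% = median of positive control wells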
E-selectin induc – induces E-selectin expression in human endothelial cells; P16581; hit rate 0.37% among 260,000; activation, % at 7.58 µM; AID 686992; HUVEC E-selectin immunofluorescence imaging; normalized: neutral wells 0, TNF-alpha wells 100;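 active = mean E-selectin-positive cell signal at least 10% of the positive control, reached in at least 60% of replicates, without over 20% cell loss; inconclusive = no rule given, readout overlaps actives, possibly toxicity-flagged; inactive = the rest, including those meeting only one limit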
Target sequence (P16581 whole entry, looked up): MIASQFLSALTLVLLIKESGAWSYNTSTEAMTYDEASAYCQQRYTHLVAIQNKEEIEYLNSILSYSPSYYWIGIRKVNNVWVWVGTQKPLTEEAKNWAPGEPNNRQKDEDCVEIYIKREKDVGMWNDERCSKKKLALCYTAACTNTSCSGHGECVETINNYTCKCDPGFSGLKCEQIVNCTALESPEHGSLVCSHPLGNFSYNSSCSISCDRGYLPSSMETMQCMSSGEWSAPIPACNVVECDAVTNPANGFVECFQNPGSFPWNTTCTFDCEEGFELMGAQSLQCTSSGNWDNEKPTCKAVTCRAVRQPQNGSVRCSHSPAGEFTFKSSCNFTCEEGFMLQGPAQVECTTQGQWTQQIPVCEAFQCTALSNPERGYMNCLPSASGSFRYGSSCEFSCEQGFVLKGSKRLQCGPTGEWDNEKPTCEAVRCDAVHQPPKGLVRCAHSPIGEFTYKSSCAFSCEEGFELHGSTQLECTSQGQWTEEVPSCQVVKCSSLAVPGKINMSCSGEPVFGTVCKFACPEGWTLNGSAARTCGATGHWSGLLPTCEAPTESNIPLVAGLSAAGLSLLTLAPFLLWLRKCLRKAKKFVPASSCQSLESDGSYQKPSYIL
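material = human umbilical vein endothelial cells (HUVEC), E-selectin induction | quantity = 3,000 cells/well | medium = EGM-2 growth medium on 0.1% gelatin-coated wells | technique = immunofluorescence imaging | read-out basis = % PE-positive cells | control set = TNF-alpha positive control, DMSO neutral control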
GSIS activator – GLuc luminescence reporter in INS-1E cells, primary screen for activators of glucose-dependent secretion of insulin. activation, % at 16.6 µM. INS-1E GLuc reporter insulin secretion, 2-3 h. hit rate 0.61% among 370,000. AID 743287;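 active = lowest replicate activation of at least 40%, so every replicate reaches that level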;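 note: 0% = median of neutral control wells and 100% = median of IBMX positive control wells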
miR122 inh – inhibitors of miR-122 in Huh7 cells; Huh7 miR-122 Renilla luciferase sensor, 48 h; neutral wells = 0, positive control = 100; activation (reporter increase), % at 12.5 µM; hit rate 0.3% among 340,000; AID 602342;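 active = mean replicate activation score at least 90 and every replicate individually at or above 90; inconclusive = only one of the two criteria met; inactive = neither criterion met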;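 note: higher luciferase means less miR-122 activity so hits act as miR-122 inhibitors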
ERAP1 HTS inh – ERAP1 (human) enzyme inhibition. inhibition, % at 10.7 µM. hit rate 0.15% among 340,000. Q9NZ08. recombinant ERAP1, Leu-AMC fluorescence, 60 min;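 active = mean replicate inhibition of at least 30%, or all replicates individually reaching that 30% level; inactive = mean below 30% and not every replicate reaching it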;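 note: 0% = neutral control wells and 100% = L-leucinethiol positive control wells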
F508del corr – CFTR F508del correction in bronchial cells | CFBE cells, YFP halide quenching; stimulated with forskolin plus potentiator P3; % fluorescence drop versus neutral controls | activity (quench increase), % at 7.58 µM | hit rate 0.36% among 350,000 | AID 720511;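 active = mean added fluorescence quench of at least 8% versus neutral control, with both replicates also reaching 8%; inconclusive = only one of the mean or replicate conditions met; inactive = mean below 8% and not both replicates reaching 8%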;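 note: cells transiently co-express mutant CFTR-F508del with the halide-sensitive YFP; corrector assay measuring rescue of mutant channel to the surface after 24 h compound exposure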
* = called active by the depositor; ? = inconclusive; / = no result given; ! = a repeat was not active; [ ] = remark or other dose. An excerpt weighted towards active compounds, which were near 2.6% of everything screened.

SMILES	DENV2 CPE rescue	E-selectin induc	GSIS activator	miR122 inh	ERAP1 HTS inh	F508del corr
COc1ccc(CC(=O)OCN2C(=O)c3ccccc3C2=O)cc1OC	-4	/	62*	/	1	-4
C[C@@H]1CN([C@@H](C)CO)C(=O)Cc2cc(NC(=O)C3CC3)ccc2O[C@H]1CN(C)S(=O)(=O)c1ccc(Cl)cc1	70*	0	-3	-6[16.7 µM]	-4	-4
Nc1cccnc1Oc1ccc(F)cc1	0	-1	/	/	/	-1
CC(=O)N1CCCc2cc(S(=O)(=O)Nc3ccccc3C)ccc21	1	0	-3	35	-1	1
C/C=C/c1ccc([C@H]2[C@H](CO)N[C@H]2CN(C(=O)C2CCC2)C(C)C)cc1	23*	0	-6	-8[16.7 µM]	1	-1
COc1cccc(-c2nc(NCc3ccccc3)c3ccccc3n2)c1O	?	/	10	/	0	2
C[C@@H]1CN([C@@H](C)CO)C(=O)Cc2cc(NC(=O)C3CCCCC3)ccc2O[C@H]1CN(C)Cc1ccc(C(=O)Nc2ccccc2N)cc1	-9	0	9	38[16.7 µM]	0	-1
COCCNC(=O)c1ccc(N(C)S(=O)(=O)c2ccc(OC)c(OC)c2)cc1	/	/	44*	-5	/	/
C[C@H]1CN([C@@H](C)CO)C(=O)c2cccc(NS(=O)(=O)c3ccc(F)cc3)c2O[C@@H]1CN(C)Cc1ccc(Cl)c(Cl)c1	23*	0	-22	9[16.7 µM]	-2	1
CCCN1CCC(=O)N([C@H](COc2ccccc2)c2ccccc2)CC1	-2	0	-15	6	7	1
CC(C)c1ccc(/C=C/C(=O)CCC(=O)O)cc1	-3	/	-8	213*	0	-1
Cc1noc(C)c1S(=O)(=O)Nc1ccc2c(c1)C(=O)N([C@@H](C)CO)C[C@H](C)[C@H](CN(C)Cc1ccc3c(c1)OCO3)OCCCC[C@@H](C)O2	8	0	-12	5[16.7 µM]	-13	3
COCC(=O)N1CC(=O)N2[C@@H](CO)[C@@H](c3ccc(Br)cc3)[C@@H]2C1	29*	0	12	/	3	0
CC(C)Nc1cc(C(C)(C)C)nc2c(-c3ccccc3)cnn12	46*	0	-6	/	/	1
CCOc1ccc(S(=O)(=O)NCCN2CCOCC2)c2ccccc12	/	/	/	108*	/	/
COc1ccc(NC(=O)N(C)C[C@H]2Oc3ccc(NC(=O)NC(C)C)cc3C(=O)N([C@H](C)CO)C[C@H]2C)cc1	34*	0	13	-2[16.7 µM]	-1	-5
COc1ccc(S(=O)(=O)Nc2cccc3c2O[C@H](CN(C)C(=O)Nc2c(C)noc2C)[C@@H](C)CN([C@@H](C)CO)C3=O)cc1	10	32*	3	-4[16.7 µM]	7	2
COc1ccc(C(=O)Oc2ccc(/C=N/NC(=O)Cc3ccc([N+](=O)[O-])cc3)cc2)cc1	/	0	46*	/	/	/
CO[C@@H]1CN(C)C(=O)c2ccc(NC(=O)c3ccccc3)cc2OC[C@H](C)N(C(=O)CN(C)C)C[C@@H]1C	34*	0	3	0[16.7 µM]	-2	0
Cc1cn([C@H]2C[C@H](O)[C@@H](CNCc3ccc(C#CCCO)cc3)O2)c(=O)[nH]c1=O	-4	0	-4	-3	2	1
C=CCn1c(N2CCCCCC2)nc2c1c(=O)n(C)c(=O)n2C	/	/	/	-4	/	/
Cc1noc(C)c1NC(=O)N(C)C[C@H]1Oc2ncc(C#CC(C)C)cc2C(=O)N([C@@H](C)CO)C[C@H]1C	53*	0	3	-6[16.7 µM]	6	-1
Cc1cc(C(=O)Nc2cccc(C(=O)O)c2)c(C)o1	/	/	0	-19	/	/
CC(C)N(C(=O)CSc1ncnc2sc(-c3ccccc3)cc12)C(C)C	/	/	9	/	/	/
O=C(NC1CCCC1)c1ccc(Cl)c(S(=O)(=O)N2CCOCC2)c1	5	/	47*	-1	-1	0
SMILES	DENV2 CPE rescue	E-selectin induc	GSIS activator	miR122 inh	ERAP1 HTS inh	F508del corr
COc1cccc(S(=O)(=O)Nc2ccc3c(c2)[C@@H]2C[C@H](CC(=O)NCc4cccc(F)c4)O[C@H](CO)[C@@H]2O3)c1	-1	0	9	10[16.7 µM]	-1	-1
CN1[C@@H]2c3ccc(-c4cccc(F)c4)c(=O)n3C[C@H]1[C@H](CO)[C@H]2C(=O)NCc1ccccc1	-9	0	8	/	0	/
Cc1noc(C)c1S(=O)(=O)N(C)C[C@@H]1Oc2ccc(NS(C)(=O)=O)cc2C(=O)N([C@H](C)CO)C[C@@H]1C	/	?	/	6[16.7 µM]	/	1
CCOC(=O)Cc1csc(NC(=O)c2cccc([N+](=O)[O-])c2)n1	-3	/	179*	4	0	2
C[C@H]1CN([C@@H](C)CO)C(=O)c2cc(NC(=O)Nc3cccc4ccccc34)ccc2O[C@H]1CN(C)C(=O)Nc1ccc(F)cc1	-11	0	-8	-7[16.7 µM]	0	0
Cc1ccc(S(=O)(=O)N2CC[C@@H]3[C@H]2c2cc(C#Cc4ccc(F)cc4)ccc2N[C@@H]3CO)cc1	29*	0	6	0[16.7 µM]	-2	1
CC(C)CC#Cc1cnc2c(c1)C(=O)N([C@@H](C)CO)C[C@@H](C)[C@H](CN(C)Cc1ccccc1C(=O)O)O2	2	0	-6	/	-1	5
COc1ccc(NS(=O)(=O)c2cc(NC(=O)c3ccc(C)o3)ccc2N2CCCCC2)cc1	/	/	3	/	/	/
COc1ccc(C2=Nn3c(nnc3-c3ccccc3OC)SC2)cc1OCC1CC1	25*	0	50*	63	/	5
CCCCNC(=O)C1(C)CCN1C(=O)c1ccccc1Br (stereo unspecified)	?	0	2	-7	-1	0
C=C1C(=O)[C@]23C[C@H]1CC[C@H]2[C@]1(C)[C@@H](OC(C)=O)CC[C@@](C)(C(=O)OC)[C@H]1C[C@@H]3OC(C)=O	4	/	39	2	4	-18
NC(=O)C1CCN(c2nc(-c3ccccc3-c3ccccc3)cs2)CC1	-7	139*	-28	-5	-3	-3
OC[C@H]1[C@@H](c2ccc(-c3ccc(F)cc3)cc2)[C@H]2CN(Cc3ccncc3)CCCCN21	28*	0	-6	0[16.7 µM]	4	-4
Cc1ccc(C(=O)c2c3ccccc3[n+]([O-])n2CCO)cc1	-20	0	48*	11	0	1
CO[C@@H]1CN(C)C(=O)c2ccc(NC(=O)Nc3ccccc3F)cc2OC[C@H](C)N(C)C[C@@H]1C	-5	0	12	-6[16.7 µM]	-2	2
CC(C)CC(=O)Nc1nnc(SCC(=O)NC2CCCCC2)s1	18	0	22	/	1	0
CC(C)NC(=O)N(C)C[C@H]1OCCCC[C@@H](C)Oc2ccc(NC(=O)c3ccncc3)cc2C(=O)N([C@@H](C)CO)C[C@H]1C	14	0	13	4[16.7 µM]	1	-3
Cc1ccc(-c2csc(NC(=O)CCCc3cccs3)n2)cc1	/	/	98*	/	/	/
